Assay [1] deals with Bacillus subtilis. The assay can be described thus: Antibacterial activity against Bacillus subtilis by almar blue dye reduction assay. The assay is classed as functional. The gist of the method:
(§1)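 Compounds advanced from the 1 mM screen were tested over a dilution series, with a top concentration of 1 mM, using Alamar Blue dye reduction. MIC is the lowest concentration with no dye reduction. Where inhibition was partial with some growth at the top concentration, the value is reported as '>'.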

The test system of assay [2] is Candida albicans. The assay can be described thus: Antifungal activity against Candida albicans at 1 mM by almar blue dye reduction assay. In kind it is functional, organism-based. The gist of the method: (§2)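 Single-point primary screen at 1 mM using Alamar Blue dye reduction as the growth read-out.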
Assay [3] concerns Escherichia coli. The assay can be described thus: Antibacterial activity against Escherichia coli at 1 mM by almar blue dye reduction assay. In kind it is functional, organism-based. In a few lines:
as §2

Assay [4] concerns Bacillus cereus. The assay can be described thus: Antibacterial activity against Bacillus cereus at 1 mM by almar blue dye reduction assay. The assay is classed as functional, organism-based. The gist of the method:
as §2

Assay [5] relates to Saccharomyces cerevisiae. Description: Antifungal activity against Saccharomyces cerevisiae at 1 mM by almar blue dye reduction assay. In kind it is functional, organism-based. In a few lines: as §2
In assay [6] the test system is Pseudomonas aeruginosa. The assay can be described thus: Antibacterial activity against Pseudomonas aeruginosa at 1 mM by almar blue dye reduction assay. The assay is classed as functional, organism-based. In a few lines: as §2
Assay [7] deals with Bacillus anthracis. The assay can be described thus: Antibacterial activity against Bacillus anthracis at 1mM by almar blue dye reduction assay. The assay is classed as functional, organism-based.
The subject of assay [8] is Cryptococcus neoformans. The assay can be described thus: Antifungal activity against Cryptococcus neoformans at 1 mM by almar blue dye reduction assay. In kind it is functional, organism-based. In a few lines: as §2
For assay [9], the system named is Staphylococcus aureus. The assay can be described thus: Antibacterial activity against Staphylococcus aureus at 1 mM by almar blue dye reduction assay. In kind it is functional, organism-based. The gist of the method:
as §2

The test system of assay [10] is Cryptococcus neoformans. The assay can be described thus: Antifungal activity against Cryptococcus neoformans at by almar blue dye reduction assay. In kind it is functional. The gist of the method:
as §1

Assay [11] has as its system Bacillus subtilis. The assay can be described thus: Antibacterial activity against Bacillus subtilis at 1 mM by almar blue dye reduction assay. In kind it is functional, organism-based. The gist of the method:
as §2

Assay [12] relates to Staphylococcus aureus. The assay can be described thus: Antibacterial activity against Staphylococcus aureus by almar blue dye reduction assay. The assay is classed as functional. The gist of the method: as §1
Assay [13] concerns Candida albicans. The assay can be described thus: Antifungal activity against Candida albicans by almar blue dye reduction assay. The assay is classed as functional. In a few lines: as §1
Assay [14] deals with Escherichia coli. The assay can be described thus: Antibacterial activity against Escherichia coli by almar blue dye reduction assay. In kind it is functional. The gist of the method: as §1
The subject of assay [15] is Bacillus cereus. Description: Antibacterial activity against Bacillus cereus by almar blue dye reduction assay. The assay is classed as functional. The gist of the method: as §1
The subject of assay [16] is Saccharomyces cerevisiae. Description: Antifungal activity against Saccharomyces cerevisiae by almar blue dye reduction assay. The assay is classed as functional. The gist of the method:
as §1

The subject of assay [17] is Pseudomonas aeruginosa. The assay can be described thus: Antimicrobial activity against Pseudomonas aeruginosa by almar blue dye reduction assay. In kind it is functional. In a few lines: as §1
For assay [18], the system named is Bacillus anthracis. The assay can be described thus: Antibacterial activity against Bacillus anthracis by almar blue dye reduction assay. The assay is classed as functional.

A word on the MIC: it is the lowest concentration found to suppress growth. A lower MIC goes with inhibition by little substance.

≈ marks a conversion by molar mass, not a printed value. Calls of active or inactive are those of the source. The rule behind the calls is not given here.

The molecule `CCN(CC)C(=O)[C@H](C)C1CCC(C[C@@H](C)n2cc(C#CCNC(=O)Nc3cccc(C)c3)nn2)O1` (single isomer, unassigned) returned an MIC against Bacillus subtilis [1] of 700 µg/mL (≈ 1420 µM). In addition, the result in the assay with Candida albicans [2], in the assay with Escherichia coli [3], with Bacillus cereus [4], with Saccharomyces cerevisiae [5], in the assay on Pseudomonas aeruginosa [6] and in the assay on Bacillus anthracis [7] was inactive. Also, the result with Cryptococcus neoformans [8] and in the assay with Staphylococcus aureus [9] was inactive.
As for `CCN(CC)C(=O)[C@H](C)[C@H]1CC[C@@H](C[C@@H](C)n2cc(C#CCOc3cccc(OC)c3OC)nn2)O1`, the result in the assay on Candida albicans [2], in the assay with Escherichia coli [3], with Bacillus cereus [4], in the assay on Saccharomyces cerevisiae [5], in the assay on Pseudomonas aeruginosa [6] and with Bacillus anthracis [7] was inactive. Also, the outcome with Bacillus subtilis [11] and in the assay with Staphylococcus aureus [9] was inactive. Moreover, the MIC against Cryptococcus neoformans [10] worked out at 480 µg/mL (≈ 963 µM).
As to `CCOC(=O)C#Cc1cn([C@H](C)CC2CCC([C@@H](C)C(=O)N3CCN(CC4CCCO4)CC3)O2)nn1` (single isomer, unassigned), the MIC in the assay with Bacillus subtilis [1] was determined as 240 µg/mL (≈ 478 µM); against Staphylococcus aureus [12] it was 120 µg/mL (≈ 239 µM); with Candida albicans [13], 240 µg/mL (≈ 478 µM); against Cryptococcus neoformans [10] it was 480 µg/mL (≈ 957 µM); in the assay with Escherichia coli [14], 120 µg/mL (≈ 239 µM); against Bacillus cereus [15], 240 µg/mL (≈ 478 µM). Further, the MIC was 240 µg/mL (≈ 478 µM) in the assay on Saccharomyces cerevisiae [16], 480 µg/mL (≈ 957 µM) in the assay with Pseudomonas aeruginosa [17] and > 480 µg/mL with Bacillus anthracis [18].
Take `C[C@H](C[C@@H]1CC[C@H]([C@@H](C)C(=O)N2CCN(CC3CCCO3)CC2)O1)n1cc(C#Cc2ccc(-c3ccccc3)cc2)nn1` (some centres undefined): inhibition of growth in the assay with Bacillus subtilis [1] (MIC) required 560 µg/mL (≈ 963 µM). Also, the outcome in the assay with Candida albicans [2], in the assay on Escherichia coli [3], with Bacillus cereus [4], in the assay with Saccharomyces cerevisiae [5], with Pseudomonas aeruginosa [6] and in the assay on Bacillus anthracis [7] was inactive. Besides, the outcome with Cryptococcus neoformans [8] and in the assay with Staphylococcus aureus [9] was inactive.
With `C[C@H](C[C@@H]1CC[C@H]([C@@H](C)C(=O)N2CCN(CC3CCCO3)CC2)O1)n1cc(C#Cc2cccc3ccccc23)nn1` (some centres undefined), the MIC against Bacillus subtilis [1] is 790 µg/mL (≈ 1420 µM); against Bacillus cereus [15], 260 µg/mL (≈ 468 µM); against Bacillus anthracis [18], 263 µg/mL (≈ 473 µM). Further, the outcome in the assay on Candida albicans [2], with Escherichia coli [3], in the assay with Bacillus cereus [4], with Saccharomyces cerevisiae [5], in the assay with Pseudomonas aeruginosa [6] and in the assay with Bacillus anthracis [7] was inactive. Moreover, the result with Cryptococcus neoformans [8], with Bacillus subtilis [11] and in the assay with Staphylococcus aureus [9] was inactive.
In turn, `C[C@H](C[C@@H]1CC[C@H]([C@@H](C)C(=O)N2CCN(CC3CCCO3)CC2)O1)n1cc(C#Cc2ccc(C(F)(F)F)cc2)nn1` (some centres undefined) had an MIC in the assay on Bacillus subtilis [1] of 820 µg/mL (≈ 1430 µM). In addition, the outcome in the assay with Candida albicans [2], with Escherichia coli [3], in the assay on Bacillus cereus [4], with Saccharomyces cerevisiae [5], in the assay on Pseudomonas aeruginosa [6] and with Bacillus anthracis [7] was inactive. In addition, the result in the assay on Cryptococcus neoformans [8] and with Staphylococcus aureus [9] was inactive.
Consider `CCCCN(CC#Cc1cn([C@H](C)C[C@@H]2CC[C@H]([C@@H](C)C(=O)N(C)Cc3ccccc3)O2)nn1)CCCC`, for which the MIC in the assay on Bacillus subtilis [1] is 250 µg/mL (≈ 479 µM); in the assay with Staphylococcus aureus [12], 500 µg/mL (≈ 958 µM); against Cryptococcus neoformans [10], 250 µg/mL (≈ 479 µM); against Bacillus cereus [15], 250 µg/mL (≈ 479 µM); against Bacillus anthracis [18], 500 µg/mL (≈ 958 µM). In addition, the outcome with Candida albicans [2], in the assay with Escherichia coli [3], in the assay on Saccharomyces cerevisiae [5] and with Pseudomonas aeruginosa [6] was inactive.
For `CCCCN(CC#Cc1cn([C@H](C)C[C@@H]2CC[C@H]([C@@H](C)C(=O)N3CCN(CC4CCCO4)CC3)O2)nn1)CCCC` (some centres undefined), in the assay on Bacillus subtilis [1], the MIC is 820 µg/mL (≈ 1440 µM). Moreover, the result with Candida albicans [2], in the assay with Escherichia coli [3], in the assay with Bacillus cereus [4], in the assay on Saccharomyces cerevisiae [5], in the assay with Pseudomonas aeruginosa [6] and with Bacillus anthracis [7] was inactive. In addition, the outcome with Cryptococcus neoformans [8] and in the assay on Staphylococcus aureus [9] was inactive.
`Cc1cccc(NC(=O)OCC#Cc2cn([C@H](C)CC3CCC([C@@H](C)C(=O)N4CCN(CC5CCCO5)CC4)O3)nn2)c1` (single isomer, unassigned): the outcome in the assay with Candida albicans [2], in the assay with Escherichia coli [3], in the assay on Saccharomyces cerevisiae [5], in the assay on Pseudomonas aeruginosa [6], with Bacillus anthracis [7] and in the assay with Cryptococcus neoformans [8] was inactive. Besides, the result with Bacillus subtilis [11] and with Staphylococcus aureus [9] was inactive. Further, in the assay with Bacillus cereus [15], the MIC turned out to be 570 µg/mL (≈ 962 µM).
In the case of `C[C@H](C[C@@H]1CC[C@H]([C@@H](C)C(=O)N(C)Cc2ccccc2)O1)n1cc(C#CCC2CCCC2)nn1`, the result with Candida albicans [2], with Escherichia coli [3], with Pseudomonas aeruginosa [6], in the assay with Bacillus subtilis [11] and in the assay with Staphylococcus aureus [9] was inactive. The MIC turned out to be 219 µg/mL (≈ 473 µM) with Cryptococcus neoformans [10], 440 µg/mL (≈ 951 µM) in the assay with Bacillus cereus [15], 220 µg/mL (≈ 476 µM) against Saccharomyces cerevisiae [16] and 440 µg/mL (≈ 951 µM) in the assay on Bacillus anthracis [18].
Consider `CCCCCC#Cc1cn([C@H](C)C[C@@H]2CC[C@H]([C@@H](C)C(=O)N(C)Cc3ccccc3)O2)nn1`, for which the result in the assay on Candida albicans [2], in the assay with Escherichia coli [3], with Pseudomonas aeruginosa [6], with Bacillus subtilis [11] and in the assay on Staphylococcus aureus [9] was inactive. Also, the MIC against Cryptococcus neoformans [10] was determined as 430 µg/mL (≈ 954 µM); with Bacillus cereus [15], 640 µg/mL (≈ 1420 µM); in the assay with Saccharomyces cerevisiae [16] it was 430 µg/mL (≈ 954 µM); against Bacillus anthracis [18] it was 430 µg/mL (≈ 954 µM).
For the molecule `C[C@H](C[C@@H]1CC[C@H]([C@@H](C)C(=O)N2CCN(CC3CCCO3)CC2)O1)n1cc(C#CCOc2cccc(-c3ccccc3)c2)nn1` (some centres undefined), the MIC in the assay on Bacillus subtilis [1] is 880 µg/mL (≈ 1440 µM); against Candida albicans [13], 590 µg/mL (≈ 964 µM); against Cryptococcus neoformans [10], 290 µg/mL (≈ 474 µM); in the assay with Bacillus cereus [15], 150 µg/mL (≈ 245 µM); in the assay on Saccharomyces cerevisiae [16], 290 µg/mL (≈ 474 µM); against Bacillus anthracis [18], > 590 µg/mL. The result with Escherichia coli [3], in the assay on Pseudomonas aeruginosa [6] and in the assay with Staphylococcus aureus [9] was inactive.
For `C[C@H](C[C@@H]1CC[C@H]([C@@H](C)C(=O)N(C)Cc2ccccc2)O1)n1cc(C#CCN(C)CCc2ccccc2)nn1`, the MIC in the assay with Bacillus subtilis [1] worked out at 250 µg/mL (≈ 474 µM); against Staphylococcus aureus [12], 500 µg/mL (≈ 947 µM); against Cryptococcus neoformans [10], 500 µg/mL (≈ 947 µM); in the assay with Bacillus cereus [15], 250 µg/mL (≈ 474 µM); against Bacillus anthracis [18] it was 250 µg/mL (≈ 474 µM). Further, the result in the assay with Candida albicans [2], in the assay with Escherichia coli [3], in the assay on Saccharomyces cerevisiae [5] and with Pseudomonas aeruginosa [6] was inactive.
Regarding `C[C@H](C[C@@H]1CC[C@H]([C@@H](C)C(=O)N(C)Cc2ccccc2)O1)n1cc(C#Cc2ccccn2)nn1`, the outcome in the assay on Candida albicans [2], with Escherichia coli [3], in the assay with Bacillus cereus [4], in the assay with Saccharomyces cerevisiae [5], in the assay with Pseudomonas aeruginosa [6] and in the assay on Cryptococcus neoformans [8] was inactive. For the same molecule, the result in the assay with Bacillus subtilis [11] and in the assay on Staphylococcus aureus [9] was inactive. For the same molecule, the MIC against Bacillus anthracis [18] was > 430 µg/mL.

The values above are taken from ChEMBL document CHEMBL1155099, “Natural products in parallel synthesis: triazole libraries of nonactic acid” (2008).
